According to ChEMBL document CHEMBL1149606, “Synthesis, 3D-QSAR, and docking studies of 1-phenyl-1H-1,2,3-triazoles as selective antagonists for beta3 over alpha1beta2gamma2 GABA receptors” (Bioorg Med Chem, 2007):

How the values were obtained:
Homo sapiens = species: Homo sapiens; test: Selectivity for human GABA-beta-3 receptor over human GABA alpha-1-beta-2-gamma-2 receptor
Summary of the method: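 Selectivity from [³H]EBOB competition binding run separately on each receptor. β3 assay: membranes (50 µg protein) from hygromycin-selected Drosophila S2 cells stably expressing human β3, copper sulfate-induced 24 h before harvest; 0.5 nM [³H]EBOB, 10 mM Na phosphate/300 mM NaCl pH 7.5, 22 °C, 70 min. α1β2γ2 assay: membranes (150 µg) from stable HEK-293 cells; 1 nM [³H]EBOB, 50 mM Na phosphate/200 mM NaCl pH 7.4, 25 °C, 90 min. Both assays: GF/B filtration, scintillation counting, nonspecific binding with 5 µM EBOB, ≥3 repeats, probit IC50, then Cheng–Prusoff Ki (Kd 5.0 and 10.7 nM).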

[1] = target: T1, Gamma-aminobutyric acid receptor subunit beta-3 (Homo sapiens, UniProt P28472); test: Displacement of [3H]EBOB from human recombinant GABAbeta3 receptor expressed in HEK293 cells; type: cell-based
T1 sequence (P28472 whole entry): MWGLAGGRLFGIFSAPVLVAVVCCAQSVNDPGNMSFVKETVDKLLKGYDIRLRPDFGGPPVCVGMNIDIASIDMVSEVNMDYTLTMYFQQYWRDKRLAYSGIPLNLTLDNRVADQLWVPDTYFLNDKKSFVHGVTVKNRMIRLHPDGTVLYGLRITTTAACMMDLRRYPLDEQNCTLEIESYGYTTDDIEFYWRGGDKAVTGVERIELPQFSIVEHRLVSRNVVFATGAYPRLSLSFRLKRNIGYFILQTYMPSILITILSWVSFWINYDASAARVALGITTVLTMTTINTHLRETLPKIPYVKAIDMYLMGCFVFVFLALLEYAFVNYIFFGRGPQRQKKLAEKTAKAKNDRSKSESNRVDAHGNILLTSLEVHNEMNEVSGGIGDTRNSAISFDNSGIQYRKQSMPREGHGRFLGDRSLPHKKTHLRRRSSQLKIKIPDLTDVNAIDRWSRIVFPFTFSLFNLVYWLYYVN

[2] = target: GABA A receptor alpha-1/beta-2/gamma-2 (Homo sapiens); test: Displacement of [3H]EBOB from human recombinant GABA alpha-1-beta-2-gamma-2 receptor expressed in HEK293 cells
Musca domestica = test: Insecticidal activity against house fly WHO/SRS assessed as mortality after 24 hrs; type: functional
Summary of the method: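 Adult female houseflies, 3–5 days post-emergence, pretreated with piperonyl butoxide (10 µg in 1 µL acetone) 1 h before topical thoracic dosing of compound in 1 µL acetone at several doses; 30 flies per dose, kept at 25 °C with sugar and water. Mortality read at 24 h, three repeats; LD50 by probit on mean mortality.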

Compound	Ratio Ki (Homo sapiens)	Ki [1]	Ki [2]	LD50 (Musca domestica)
CCCc1c(CC)nnn1-c1c(Cl)cc(C(F)(F)F)cc1Cl	> 194	0.0472 µM	> 9.15 µM	
CCCCc1cn(-c2c(Cl)cc(Br)cc2Cl)nn1	> 293		> 9.15 µM	
CCCCc1cn(-c2ccc(Br)cc2)nn1	> 2.87		> 9.15 µM	
CCCCc1cn(-c2c(Cl)cc(C(F)(F)F)cc2Cl)nn1	362		1.01 µM	
CCCc1c(C)nnn1-c1c(Cl)cc(C(F)(F)F)cc1Cl	> 17	0.539 µM	> 9.15 µM	
CCCCc1cnnn1-c1c(Cl)cccc1Cl	> 4.46		> 9.15 µM	
CCCc1nnn(-c2c(Cl)cc(C(F)(F)F)cc2Cl)c1CC	> 1130	0.00807 µM	> 9.15 µM	
FC(F)(F)c1cc(Cl)c(-n2cc(CCCCl)nn2)c(Cl)c1	378		0.616 µM	
Nc1c(-c2ccccc2)nnn1-c1c(Cl)cc(C(F)(F)F)cc1Cl	57.1		1.16 µM	
CCCCc1cn(-c2c(Cl)cccc2Cl)nn1	> 2.6		> 9.15 µM	
CCCCc1cnnn1-c1c(Cl)cc(Cl)cc1Cl	> 2.24		> 9.15 µM	
CCCCCCc1cnnn1-c1c(Cl)cc(C(F)(F)F)cc1Cl	> 10.6		> 9.15 µM	
CC(C)(C)c1cn(-c2c(Cl)cc(C(F)(F)F)cc2Cl)nn1	470		0.39 µM	1.86 pmol
CCc1c(C)nnn1-c1c(Cl)cc(C(F)(F)F)cc1Cl		0.0701 µM		
FC(F)(F)c1cc(Cl)c(-n2cc(-c3ccccc3)nn2)c(Cl)c1	> 71.5		> 9.15 µM	
CCCc1cn(-c2c(Cl)cc(C(F)(F)F)cc2Cl)nn1	220		0.47 µM	
CCCc1nnn(-c2c(Cl)cc(C(F)(F)F)cc2Cl)c1CO	153	0.00253 µM	0.387 µM	
CCCCc1cn(-c2c(Cl)cc(Cl)cc2Cl)nn1	> 111		> 9.15 µM	
CCCc1nnn(-c2c(Cl)cc(C(F)(F)F)cc2Cl)c1C	166	0.00194 µM	0.322 µM	

Compound	Ratio Ki (Homo sapiens)	Ki [1]	Ki [2]	LD50 (Musca domestica)
CCCc1c(CO)nnn1-c1c(Cl)cc(C(F)(F)F)cc1Cl	> 2.65	3.45 µM	> 9.15 µM	
CCCc1nnn(-c2c(Br)cc(C(F)(F)F)cc2Br)c1C	> 673	0.0136 µM	> 9.15 µM	
CCc1nnn(-c2c(Cl)cc(C(F)(F)F)cc2Cl)c1CC		0.00427 µM		
CCCCc1cnnn1-c1ccc(C(F)(F)F)cc1	> 1.73		> 9.15 µM	
CCCc1nnn(-c2c(Cl)cc(C(F)(F)F)cc2Cl)c1CCl	403	0.000659 µM	0.266 µM	5.17 pmol
CCCCc1cnnn1-c1ccc(Br)cc1	> 3.35		> 9.15 µM	
CCCCCc1cn(-c2c(Cl)cc(C(F)(F)F)cc2Cl)nn1	50		1.39 µM	
CCCCCCc1cn(-c2c(Cl)cc(C(F)(F)F)cc2Cl)nn1	5.05		1.98 µM	
CCCc1c(CCl)nnn1-c1c(Cl)cc(C(F)(F)F)cc1Cl	> 137	0.0667 µM	> 9.15 µM	
C#Cc1ccc(-n2nncc2CCCC)cc1	> 1.21		> 9.15 µM	
CCCc1cnnn1-c1c(Cl)cc(C(F)(F)F)cc1Cl	> 12.1		> 9.15 µM	
FC(F)(F)c1cc(Cl)c(-n2nncc2-c2ccccc2)c(Cl)c1	> 19.3		> 9.15 µM	
CCCCc1cnnn1-c1c(Cl)cc(Br)cc1Cl	> 11.7		> 9.15 µM	
C#Cc1cc(Cl)c(-n2cc(CCCC)nn2)c(Cl)c1	> 264		> 9.15 µM	
CCCCCc1cnnn1-c1c(Cl)cc(C(F)(F)F)cc1Cl	> 6.58		> 9.15 µM	
CCc1nnn(-c2c(Cl)cc(C(F)(F)F)cc2Cl)c1C	150	0.00708 µM	1.06 µM	
CCCc1nnn(-c2c(Cl)cc(C(F)(F)F)cc2Cl)c1CCC	> 71.5	0.128 µM	> 9.15 µM	
FC(F)(F)c1cc(Cl)c(-n2cc(C3CCCCC3)nn2)c(Cl)c1	127		1.5 µM	
